Screening results: PubChem BioAssay, Johns Hopkins Ion Channel Center
Sampled rows, rich in hits. Any-hit rate of the full collection: about 3.5%.
MrgX1 allo act: allosterically activates human MrgX1 receptor signaling; Q96LB2; MrgX1-HEK293, Fluo-4 calcium flux, FDSS; hits give high values; B-score at 10 µM; 310,000 compounds, 0.63% hits; AID 588675;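 active = plate-corrected calcium response at least 3 library SD above typical, normal starting fluorescence, not activating the receptor alone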;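 also: compound read alongside a low EC10 to EC30 dose of BAM8-22 agonist; peak minus trough fluorescence over baseline measured at the second addition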
MrgX1 ag: human MrgX1 receptor agonism, primary screen; Q96LB2; MrgX1-HEK293 cells, Fluo-4 calcium fluorescence, agonist mode; hits give high values; B-score at 10 µM; 310,000 compounds, 0.44% hits; AID 588627;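 active = calcium response B-score plate-corrected fluorescence ratio at least 3 library SD, with starting fluorescence B-score inside 5 SD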
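Material: MrgX1-expressing HEK293 cells; input: 15,000 cells per well; doses: test compound given as first of three sequential additions; schedule: overnight plating before 1 h dye loading; technique: Fluo-4 NW calcium-flux fluorescence, kinetic read; evaluation: baseline-normalised fluorescence change ratio, B-scored; control set: plate-wise positive and negative controls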
RGS4 inh: human RGS4 inhibition. 310,000 compounds, 0.45% hits. B-score at 10 µM. P49798. HEK293 M3R/RGS4 inducible, Fluo-4 calcium flux; hits give high values; triggered by carbachol at its EC20;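 active = B-score, a plate-corrected calcium signal, over three deviations above library mean, with baseline fluorescence within five deviations of library mean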;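 also: RGS4 expression induced by doxycycline in cells with stable M3 receptor; B-score is computed from the integrated fluorescence ratio over baseline after carbachol; higher B-score means a larger calcium signal and so more RGS4 inhibition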
Target sequence (P49798 whole entry, looked up): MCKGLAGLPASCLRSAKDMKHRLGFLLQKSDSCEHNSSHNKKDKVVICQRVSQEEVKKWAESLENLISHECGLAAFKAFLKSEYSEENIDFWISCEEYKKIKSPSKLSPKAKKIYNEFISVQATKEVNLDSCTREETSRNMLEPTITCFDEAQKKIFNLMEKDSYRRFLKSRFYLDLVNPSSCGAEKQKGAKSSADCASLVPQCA
MrgX1 antagonist: antagonists of human MrgX1 receptor | Q96LB2 | B-score at 10 µM | MRGX1-HEK293 calcium flux, Fluo-4, BAM8-22 antagonism; hits give low values | AID 588676 | 310,000 compounds, 1.3% hits;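 active = calcium-response B-score plate-corrected more than 3 library SD below zero, starting fluorescence within 5 deviations, no agonist response on first addition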;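 also: peak minus trough fluorescence over baseline after final BAM8-22 challenge near maximal dose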
RGS4 pot: potentiators or activators of RGS4. HEK293 M3R/inducible RGS4, carbachol calcium flux Fluo4; hits give low values. B-score at 10 µM. 310,000 compounds, 0.92% hits;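 active = B-score of the integrated calcium signal more than 4 SD below the library mean, with starting fluorescence not abnormally high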;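 also: negative B-score means reduced calcium response which marks RGS4 activation or potentiation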
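test system = HEK293 cells with stable M3R and inducible RGS4 | schedule = recording 10 s baseline at 1 Hz, 100 s post-agonist | technique = Fluo4-AM (2 µM) calcium-flux fluorescence, kinetic read | measure = Agonist-evoked peak-minus-minimum fluorescence over baseline, integrated ratio, B score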
RGS4 block valid: validation of RGS4 inhibitors. 1,700 compounds, 65% hits. shares compounds with RGS4 inh. AID 492999. calcium response, % at 10 µM. HEK293 M3R/RGS4, carbachol calcium Fluo-4 fluorescence; carbachol added at its EC20; 0 = buffer wells, 100 = carbachol control;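 active = duplicate-averaged calcium response above the buffer-only control mean plus 5 SD of those controls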;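 also: integrated fluorescence ratio F max minus min over baseline F0; higher response in RGS4-induced cells means RGS4 inhibition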
RGS4 uninduced: counter-screen for RGS4 inhibitors: effect in non-induced cells; shares compounds with RGS4 inh; HEK293 M3R non-induced, carbachol calcium Fluo-4; submaximal (EC20) carbachol stimulus; buffer wells 0%, carbachol control wells 100%; activity (percent), % at 10 µM; 1,900 compounds, 20% hits; call rule not given here;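 also: RGS4 induction absent so cells express M3R without RGS4; higher means more calcium signal and flags a non-specific hit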
RGS4 inh ctr2: signal in non-induced cells without carbachol, RGS4 inhibitor counter-screen | shares compounds with RGS4 inh | HEK293 M3R/RGS4 non-induced, Fluo-4 calcium, no carbachol; normalised: buffer wells 0%, carbachol wells 100% | calcium response (agonist-mode artifact), % at 10 µM | 1,900 compounds, 22% hits;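 active = duplicate-averaged calcium rise in uninduced cells above buffer wells' mean plus 5 SD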
* marks the source's active call; other numbers are inactive results; i = inactive; . = no result given.

SMILES	MrgX1 allo act	MrgX1 ag	RGS4 inh	MrgX1 antagonist	RGS4 pot	RGS4 block valid	RGS4 uninduced	RGS4 inh ctr2
CCOC(=O)CSC1=NC(=O)/C(=C\c2ccc(OC(C)=O)cc2)S1	i	i	18.3*	i	i	38.0%*	i	9.0%*
Cc1ccc(C(=O)NCc2ccc3c(c2)OCO3)o1	i	i	i	i	i	.	.	.
O=C(C1CCCN(Cc2ccc3c(c2)OCO3)C1)N1CCCC1 (centres undefined)	i	i	i	i	i	.	.	.
O=C(O)/C=C/c1cn(-c2ccccc2)nc1-c1cc2ccccc2o1	i	i	i	i	i	.	.	.
COc1cccc(C(=O)NCCCn2ccnc2)c1	i	i	i	i	i	.	.	.
COc1cccc(NS(=O)(=O)NC(=O)c2cn(C)c3ccccc23)c1	i	i	i	i	i	.	.	.
CSc1ccc(CN(C)C(=O)C(c2ccccc2)c2ccccc2)cc1	i	i	i	i	i	.	.	.
COc1ccccc1C(O)P(=O)(OCC(C)C)c1ccc(N(C)C)cc1 (centres undefined)	i	i	i	i	i	.	.	.
O=C(NCc1ccccc1)c1nc2c(nnn2Cc2cccc(Cl)c2)c(=O)[nH]1	i	i	4.94*	i	i	22.5%*	i	i
Cc1ccc(CNC(=O)CCCn2nc(C)c3c(C)n(-c4ccccc4)nc3c2=O)cc1	i	i	i	i	i	.	.	.
COc1ccccc1CNC(=O)COC(=O)c1ccc(C)c(S(=O)(=O)N2CCCCC2)c1	i	i	i	i	i	.	.	.
OCCN1CCN(c2ncnc3sc(-c4ccccc4)cc23)CC1	i	i	i	i	i	.	.	.
Cc1c(C(=O)N2CC(C)OC(C)C2)[nH]c2ccc(Br)cc12 (centres undefined)	i	i	i	i	i	.	.	.
CCCCNC(=O)c1nn2c(C(F)(F)F)cc(-c3ccc(OC)cc3)nc2c1Br	i	i	i	i	i	.	.	.
CC(C)(C)c1ccc(-c2nc(C=O)c3ccccn23)cc1	i	i	i	i	i	.	.	.
COc1ccc(-c2sc3ccccc3c2C#CCCO)cc1	i	i	4.87*	i	i	9.0%*	i	i
CCOC(=O)c1sc2nc(C)nc(NCc3ccc(F)cc3)c2c1C	i	i	i	i	i	.	.	.
CC(C)Cc1nnc(NC(=O)c2cc(-c3ccncc3)nc3ccccc23)s1	i	i	i	i	i	.	i	i
O=Cc1c(Cl)nc2ccccn2c1=O	i	i	4.85*	i	i	22.0%*	i	i
Oc1c(Br)cc(Br)cc1C=Nc1ccc2c(c1)OCCO2	i	i	5.83*	i	i	i	i	74.5%*
Cc1ccc(O)c(-c2cc(-c3ccccc3[N+](=O)[O-])[nH]n2)c1	i	i	8.62*	i	i	11.5%*	i	18.0%*
CC1CC(CC(C)C(=O)Nc2nncs2)C(=O)O1 (centres undefined)	i	i	i	i	i	.	.	.
CN(C)C1(CNC(=O)Nc2ccccc2)CCCCC1	i	i	4.67*	i	i	i	i	i
